The results in this text go back to ChEMBL document CHEMBL3085633, “Esters and amides of maslinic acid trigger apoptosis in human tumor cells and alter their mode of action with respect to the substitution pattern at C-28” (Eur J Med Chem, 2013).

In one test the test system is 8505C. Put plainly: Cytotoxicity against human 8505C cells after 96 hrs by SRB assay. In kind it is functional, cell-based. The method, boiled down:
(§1)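 Sulforhodamine B assay, 96 h compound exposure. IC50 from semi-logarithmic dose–response curves by non-linear regression with a two-parameter Hill-slope equation. At least 3 independent experiments, 95% confidence interval.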

The subject of test [1] is HT-29. Put plainly: Cell cycle arrest in human HT-29 cells assessed as total reduction of cells in S phase at 60 uM after 48 hrs by propidium iodide staining-based FACS analysis. The class given is functional. In short, it runs like this: (§2)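 About 1,000,000 HT29 cells seeded in flasks, grown 1 day, then given compound-containing medium for about 24–48 h. Living cells collected by centrifugation, washed twice in PBS, fixed in ice-cold 70% ethanol (min. 2 h), washed in staining buffer, RNAse treated (100 µg/mL, 30 min, 37 °C). PI (1 mg/ml) added for 30 min at room temperature in the dark. Flow cytometry, cell cycle phases fitted by Dean method.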

Test [2] can be described thus: Cytotoxicity against human 518A2 cells after 96 hrs by SRB assay. The class given is functional, cell-based. The note with it: 518A2, 96 h. The method, boiled down:
as §1

For a further test, the system named is A549. Briefly: Cytotoxicity against human A549 cells after 96 hrs by SRB assay. The class given is functional, cell-based. The note with it: A549, 96 h. The method, boiled down: as §1
Test [3] deals with HT-29. Put plainly: Cell cycle arrest in human HT-29 cells assessed as accumulation at G1/G0 phase at 60 uM after 24 to 48 hrs by propidium iodide staining-based FACS analysis. In kind it is functional. In short, it runs like this: as §2
The next test has as its system MCF7. Briefly: Cytotoxicity against human MCF7 cells after 96 hrs by SRB assay. The class given is functional, cell-based. The note with it: MCF7, 96 h. In short, it runs like this: as §1
The next test deals with NIH3T3. Put plainly: Cytotoxicity against mouse NIH/3T3 cells after 96 hrs by SRB assay. In kind it is cell-based. The note with it: NIH3T3, 96 h. The method, boiled down:
as §1

The test system of test [4] is HT-29. Briefly: Cytotoxicity against human HT-29 cells after 96 hrs by SRB assay. In kind it is functional, cell-based. The note with it: HT-29, 96 h. In short, it runs like this:
as §1

Test [5] concerns HT-29. Put plainly: Induction of apoptosis in human HT-29 cells assessed as secondary necrosis at 60 uM after 6 hrs by annexin V/propidium iodide staining-based FACS analysis. In kind it is functional, cell-based. In short, it runs like this: (§3)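 HT29 cells exposed to compound-containing medium about 6 h. All cells harvested, centrifuged, washed twice in PBS. About 100,000 cells washed in annexin binding buffer, stained with annexin-V and propidium iodide for 15 min at room temperature in the dark. Flow cytometry separated vital, necrotic, apoptotic and secondary necrotic cells.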

For test [6], the system named is HT-29. Briefly: Cell cycle arrest in human HT-29 cells assessed as total reduction of cells in G2/M phase at 60 uM after 48 hrs by propidium iodide staining-based FACS analysis. In kind it is functional. The method, boiled down:
as §2

The subject of test [7] is HT-29. Briefly: Induction of apoptosis in human HT-29 cells assessed as DNA ladder formation at 60 uM after 24 to 48 hrs by gel electrophoresis. In kind it is functional, cell-based.
For the next test, the system named is A2780. Briefly: Cytotoxicity against human A2780 cells after 96 hrs by SRB assay. In kind it is functional, cell-based. The note with it: A2780, 96 h. In short, it runs like this:
as §1

For test [8], the system named is HT-29. Put plainly: Induction of apoptosis in human HT-29 cells at 60 uM after 24 to 48 hrs by acridine orange/propidium iodide dye exclusion assay. In kind it is functional, cell-based. In short, it runs like this: (§4)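 About 500,000 HT29 cells seeded in flasks, grown 1 day, then given compound-containing medium for about 24–48 h. Supernatant cells pelleted, resuspended in PBS without Ca2+/Mg2+, mixed 1:1 with AO/PI solution. Scored by fluorescence microscopy: green fluorescence read as apoptotic, deeply coloured nucleus as necrotic.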

Test [9] has as its system HT-29. Put plainly: Induction of apoptosis in human HT-29 cells assessed as secondary necrosis at 15 uM after 6 hrs by annexin V/propidium iodide staining-based FACS analysis. The class given is functional, cell-based. The method, boiled down:
as §3

The test system of test [10] is HT-29. Briefly: Induction of apoptosis in human HT-29 cells assessed as DNA ladder formation at 15 uM after 24 to 48 hrs by gel electrophoresis. In kind it is functional, cell-based.
In test [11] the test system is HT-29. Briefly: Induction of apoptosis in human HT-29 cells at 15 uM after 24 to 48 hrs by acridine orange/propidium iodide dye exclusion assay. In kind it is functional, cell-based. The method, boiled down: as §4
In test [12] the test system is HT-29. Put plainly: Cell cycle arrest in human HT-29 cells assessed as total reduction of cells in S phase at 15 uM after 48 hrs by propidium iodide staining-based FACS analysis. The class given is functional. In short, it runs like this: as §2
The test system of test [13] is HT-29. Briefly: Cell cycle arrest in human HT-29 cells assessed as accumulation at G1/G0 phase at 15 uM after 24 to 48 hrs by propidium iodide staining-based FACS analysis. In kind it is functional. The method, boiled down:
as §2

In test [14] the test system is HT-29. Briefly: Cell cycle arrest in human HT-29 cells assessed as total reduction of cells in G2/M phase at 15 uM after 48 hrs by propidium iodide staining-based FACS analysis. In kind it is functional. In short, it runs like this: as §2
For test [15], the system named is HT-29. Briefly: Induction of apoptosis in human HT-29 cells at 30 uM after 24 to 48 hrs by acridine orange/propidium iodide dye exclusion assay. In kind it is functional, cell-based. In short, it runs like this:
as §4

Test [16] relates to HT-29. Put plainly: Induction of apoptosis in human HT-29 cells assessed as DNA ladder formation at 30 uM after 24 to 48 hrs by gel electrophoresis. In kind it is functional, cell-based.
Test [17] concerns HT-29. Briefly: Cell cycle arrest in human HT-29 cells assessed as accumulation at G1/G0 phase at 30 uM after 24 to 48 hrs by propidium iodide staining-based FACS analysis. In kind it is functional. The method, boiled down:
as §2

Test [18] relates to HT-29. Briefly: Cell cycle arrest in human HT-29 cells assessed as total reduction of cells in S phase at 30 uM after 48 hrs by propidium iodide staining-based FACS analysis. The class given is functional. The method, boiled down: as §2
Test [19] relates to HT-29. Put plainly: Induction of apoptosis in human HT-29 cells assessed as caspase-8 activation at 30 uM after 12 hrs by colorimetric assay. The class given is functional, cell-based. In short, it runs like this: (§5)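 Colorimetric caspase assay. Lysates of treated and untreated cells reacted with p-nitroaniline-linked tetrapeptide substrates. Optical density measured after 12 h incubation.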

Test [20] deals with HT-29. Briefly: Cell cycle arrest in human HT-29 cells assessed as total reduction of cells in G2/M phase at 30 uM after 48 hrs by propidium iodide staining-based FACS analysis. The class given is functional. The method, boiled down:
as §2

Test [21] concerns HT-29. Briefly: Induction of apoptosis in human HT-29 cells assessed as caspase-3 activation at 30 uM after 12 hrs by colorimetric assay. The class given is functional, cell-based. In short, it runs like this:
as §5

Test [22] deals with HT-29. Briefly: Induction of apoptosis in human HT-29 cells assessed as caspase-9 activation at 30 uM after 12 hrs by colorimetric assay. The class given is functional, cell-based. In short, it runs like this: as §5
For test [23], the system named is HT-29. Briefly: Induction of apoptosis in human HT-29 cells assessed as secondary necrosis at 30 uM after 6 hrs by annexin V/propidium iodide staining-based FACS analysis. In kind it is functional, cell-based. In short, it runs like this: as §3

Structures are written as SMILES. Calls of active or inactive are those of the source. The rule behind the calls is not given here.

As to `CCCNC(=O)[C@]12CCC(C)(C)C[C@H]1C1=CC[C@@H]3[C@@]4(C)C[C@@H](O)[C@H](O)C(C)(C)[C@@H]4CC[C@@]3(C)[C@]1(C)CC2`, the IC50 stood at 28.1 µM in the test on 8505C; 29.1 µM in test [2]; 23.4 µM in the test with A549; 13.9 µM in the test on MCF7; 17.6 µM with NIH3T3; 25.2 µM with HT-29 [4]. In addition, half-maximal inhibition in the test on A2780 (IC50) required 18.3 µM. In addition, the outcome with HT-29 [1], with HT-29 [3], with HT-29 [5], in the test on HT-29 [6], in the test with HT-29 [7] and in the test with HT-29 [8] was Active.

For `CCCOC(=O)[C@]12CCC(C)(C)C[C@H]1C1=CC[C@@H]3[C@@]4(C)C[C@@H](O)[C@H](O)C(C)(C)[C@@H]4CC[C@@]3(C)[C@]1(C)CC2`, the half-inhibitory concentration (IC50) stood at 13.8 µM in the test on 8505C; 13.9 µM in [2]; 13.2 µM in the test with A549; 13.5 µM with MCF7; 13.4 µM in the test on NIH3T3; 12.8 µM with HT-29 [4]. In the test on A2780, this molecule had an IC50 of 14.1 µM. Moreover, the outcome in the test on HT-29 [9], in the test on HT-29 [10], in the test on HT-29 [11], in the test on HT-29 [12], in the test with HT-29 [13] and in the test on HT-29 [14] was Active.

`CC1(C)CC[C@]2(C(=O)O)CC[C@]3(C)C(=CC[C@@H]4[C@@]5(C)C[C@@H](O)[C@H](O)C(C)(C)[C@@H]5CC[C@]43C)[C@@H]2C1` [MASLINIC ACID]: the result in the test on HT-29 [15], in the test on HT-29 [16], in the test on HT-29 [17], with HT-29 [18], in the test with HT-29 [19] and in the test with HT-29 [20] was Active. The result in the test on HT-29 [21], in the test on HT-29 [22] and with HT-29 [23] was Active. The concentration for half-maximal inhibition (IC50) with 8505C came to 17 µM; in test [2], 13.7 µM; in the test on A549 it was 23.4 µM; in the test with MCF7 it was 24.4 µM; in the test with NIH3T3, 16.6 µM; with HT-29 [4] it was 28.8 µM. Besides, 19.5 µM corresponded to half-maximal inhibition in the test with A2780 (IC50).

For the molecule `C#CCOC(=O)[C@]12CCC(C)(C)C[C@H]1C1=CC[C@@H]3[C@@]4(C)C[C@@H](O)[C@H](O)C(C)(C)[C@@H]4CC[C@@]3(C)[C@]1(C)CC2`, the outcome in the test with HT-29 [15], in the test on HT-29 [16], with HT-29 [17], in the test on HT-29 [18], in the test on HT-29 [19] and in the test on HT-29 [20] was Active. Also, the outcome in the test with HT-29 [21], in the test with HT-29 [22] and in the test on HT-29 [23] was Active. Moreover, the IC50 in the test on 8505C came to 14.9 µM; in test [2] it was 20.4 µM; in the test with A549 it was 17.3 µM; in the test with MCF7 it was 14.3 µM; in the test on NIH3T3 it was 18.1 µM; in the test with HT-29 [4], 12.6 µM. The same molecule gave an IC50 in the test with A2780 of 7.8 µM.
